22 compounds from ChEMBL document CHEMBL1144907, “Novel sst(4)-selective somatostatin (SRIF) agonists. 3. Analogues amenable to radiolabeling” (J Med Chem, 2003) can be followed below.

The target in assay [1] is Somatostatin receptor type 4 (Homo sapiens, UniProt P31391). Kind of assay: Binding affinity towards human somatostatin receptor type 4 using [125I][Leu8,D-Trp22,Tyr25]SRIF-28 as radioligand.
In assay [2] the target is Somatostatin receptor type 1 (Homo sapiens, UniProt P30872). Kind of assay: Binding affinity towards human somatostatin receptor type 1 using [125I][Leu8,D-Trp22,Tyr25]SRIF-28 as radioligand. The gist of the method:
(§1)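 Receptor autoradiography on 20-µm cryostat sections of pellets of cells stably expressing the cloned human receptor. Cell hosts: sst1 CHO-K1, sst2 CCL39, sst3 CCL39, sst5 CHO-K1. Sections were incubated with radioligand at 30 000 cpm/100 µL and displaced by unlabeled peptide from 0.1 to 1000 nM. SRIF-28 was run in parallel as control. IC50 was obtained by computer-assisted image quantification against calibrated isotope tissue standards.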

Assay [3] deals with Somatostatin receptor type 2 (Homo sapiens, UniProt P30874). Description: Binding affinity towards human somatostatin receptor type 2 using [125I][Leu8,D-Trp22,Tyr25]SRIF-28 as radioligand. The essentials:
as §1

Assay [4] has as its target Somatostatin receptor type 5 (Homo sapiens, UniProt P35346). Kind of assay: Binding affinity towards human somatostatin receptor type 5 using [125I][Leu8,D-Trp22,Tyr25]SRIF-28 as radioligand. The essentials: as §1
Assay [5] concerns the target Somatostatin receptor type 3 (Homo sapiens, UniProt P32745). Kind of assay: Binding affinity towards human somatostatin receptor type 3 using [125I][Leu8,D-Trp22,Tyr25]SRIF-28 as radioligand. The gist of the method:
as §1

Numbered stars: 1 amine (or outer) side, 2 acyl side, 3 side chain; on linkers, the order of the positions; unused ones are H or OH. Bridge positions count the residues as written; N and C are the ends. Square brackets hold non-standard residues; d marks the D form. Peptide text beside a SMILES is read from it. * marks the point of attachment. Tyr(Nα-carbamoyl) = NC(=O)N[C@@H](Cc1ccc(O)cc1)C(=O)*; X3 = C[C@H](c1c[nH]c2ccccc12)[C@@H](N[*:1])C(=O)[*:2]; Trp(βS-Me) = C[C@@H](c1c[nH]c2ccccc12)[C@H](N)C(=O)O Where only a bound is given, the exact number is not on record here.

Sequence of Somatostatin receptor type 4 (P31391 whole entry): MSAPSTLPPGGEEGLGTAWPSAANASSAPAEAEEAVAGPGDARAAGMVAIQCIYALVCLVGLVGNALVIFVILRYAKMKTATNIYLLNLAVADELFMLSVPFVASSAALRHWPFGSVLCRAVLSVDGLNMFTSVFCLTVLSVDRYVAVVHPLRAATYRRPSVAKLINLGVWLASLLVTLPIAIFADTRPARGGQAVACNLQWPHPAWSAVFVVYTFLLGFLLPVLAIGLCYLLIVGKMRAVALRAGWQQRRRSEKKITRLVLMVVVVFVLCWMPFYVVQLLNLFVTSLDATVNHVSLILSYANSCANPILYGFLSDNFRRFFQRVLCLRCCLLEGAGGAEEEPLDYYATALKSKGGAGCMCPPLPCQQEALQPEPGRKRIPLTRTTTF
Sequence of Somatostatin receptor type 1 (P30872 whole entry): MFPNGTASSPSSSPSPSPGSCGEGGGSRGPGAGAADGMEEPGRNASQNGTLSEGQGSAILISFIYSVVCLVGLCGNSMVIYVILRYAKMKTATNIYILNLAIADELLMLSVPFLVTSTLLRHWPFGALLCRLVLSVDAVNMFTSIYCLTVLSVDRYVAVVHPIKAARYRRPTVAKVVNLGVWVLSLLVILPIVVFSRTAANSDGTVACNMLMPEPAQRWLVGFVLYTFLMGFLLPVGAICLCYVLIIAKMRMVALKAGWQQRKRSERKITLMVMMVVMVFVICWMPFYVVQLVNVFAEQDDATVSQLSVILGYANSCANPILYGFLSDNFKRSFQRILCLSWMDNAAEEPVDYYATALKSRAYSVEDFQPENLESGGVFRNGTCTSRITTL
Sequence of Somatostatin receptor type 3 (P32745 whole entry): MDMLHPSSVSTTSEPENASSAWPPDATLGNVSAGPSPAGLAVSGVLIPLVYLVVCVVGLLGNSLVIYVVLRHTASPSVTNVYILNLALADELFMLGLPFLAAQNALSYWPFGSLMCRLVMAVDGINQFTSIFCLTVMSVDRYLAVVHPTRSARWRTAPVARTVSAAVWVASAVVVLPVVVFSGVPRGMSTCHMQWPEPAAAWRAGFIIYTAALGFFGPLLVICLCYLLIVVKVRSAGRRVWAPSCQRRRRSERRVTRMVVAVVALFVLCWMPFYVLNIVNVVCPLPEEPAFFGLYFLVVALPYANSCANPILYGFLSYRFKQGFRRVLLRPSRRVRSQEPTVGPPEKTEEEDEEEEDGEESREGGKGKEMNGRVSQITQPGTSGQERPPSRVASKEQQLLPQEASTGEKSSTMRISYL
Sequence of Somatostatin receptor type 2 (P30874 whole entry): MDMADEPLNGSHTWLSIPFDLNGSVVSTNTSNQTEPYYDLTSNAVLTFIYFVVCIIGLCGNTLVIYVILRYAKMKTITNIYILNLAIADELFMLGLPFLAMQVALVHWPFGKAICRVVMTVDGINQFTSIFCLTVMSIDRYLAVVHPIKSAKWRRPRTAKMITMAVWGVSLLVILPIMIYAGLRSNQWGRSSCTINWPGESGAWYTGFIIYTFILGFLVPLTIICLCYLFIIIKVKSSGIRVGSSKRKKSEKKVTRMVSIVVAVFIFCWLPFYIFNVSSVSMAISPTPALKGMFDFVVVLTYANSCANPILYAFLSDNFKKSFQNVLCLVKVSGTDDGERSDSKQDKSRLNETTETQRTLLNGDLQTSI
Sequence of Somatostatin receptor type 5 (P35346 whole entry): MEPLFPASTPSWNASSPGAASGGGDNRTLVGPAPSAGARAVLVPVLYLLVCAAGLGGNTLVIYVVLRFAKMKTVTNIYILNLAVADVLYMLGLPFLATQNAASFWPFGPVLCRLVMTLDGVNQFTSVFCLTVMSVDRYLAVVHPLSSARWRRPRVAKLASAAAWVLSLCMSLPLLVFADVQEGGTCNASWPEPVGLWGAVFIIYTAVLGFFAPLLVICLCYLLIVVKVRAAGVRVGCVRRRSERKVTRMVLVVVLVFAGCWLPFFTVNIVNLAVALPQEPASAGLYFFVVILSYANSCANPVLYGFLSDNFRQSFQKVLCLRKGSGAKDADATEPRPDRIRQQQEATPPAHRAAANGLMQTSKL

For the compound `COC(=O)[C@H](CCCN=C(N)N)NC(=O)CCCc1c(-c2ccccc2)[nH]c2c(F)cc(F)cc12`, the IC50 in assay [1] was determined as 0.0042 µM.

Turning to `C[C@@H]1NC(=O)[C@H](Cc2ccccc2)NC(=O)[C@@H](NC(=O)[C@@H](N)Cc2ccc(O)c(I)c2)CSSC[C@@H](C(=O)O)NC(=O)[C@H](Cc2ccccc2)NC(=O)[C@H]([C@@H](C)O)NC(=O)[C@H](CCCCN)NC(=O)[C@H](Cc2c[nH]c3ccccc23)NC1=O`, the IC50 in assay [2] is more than 1 µM; in assay [3], more than 1 µM; in assay [1], 0.0035 µM; in assay [4], more than 1 µM; in assay [5], 1.02 µM.

As to `C[C@@H](O)[C@@H]1NC(=O)[C@H](CCCCN)NC(=O)[C@H](Cc2c[nH]c3ccccc23)NC(=O)[C@H](Cc2ccc(N)cc2)NC(=O)[C@H](Cc2ccccc2)NC(=O)[C@@H](NC(=O)[C@H](Cc2ccc(O)c(I)c2)NC(N)=O)CSSC[C@@H](C(=O)O)NC(=O)[C@H](Cc2ccccc2)NC1=O`, the IC50 in assay [2] is more than 1 µM; in assay [3], more than 1 µM; in assay [1], 0.0088 µM; in assay [4], 0.99 µM; in assay [5], 0.325 µM.

As for `C[C@@H](O)[C@@H]1NC(=O)[C@H](CCCCN)NC(=O)[C@@H](Cc2c[nH]c3ccccc23)NC(=O)[C@H](Cc2ccc(O)cc2)NC(=O)[C@H](Cc2ccccc2)NC(=O)[C@@H](N)CSSC[C@@H](C(=O)O)NC(=O)[C@H](Cc2ccccc2)NC1=O`, the IC50 in assay [2] is 0.117 µM; in assay [3], 0.0257 µM; in assay [1] it was 0.0018 µM; in assay [4] it was 0.0203 µM; in assay [5], 0.0357 µM.

Consider `C[C@@H]1NC(=O)[C@H](Cc2ccccc2)NC(=O)[C@@H](NC(=O)[C@@H](N)Cc2ccc(O)cc2)CSSC[C@@H](C(=O)O)NC(=O)[C@H](Cc2ccccc2)NC(=O)[C@H]([C@@H](C)O)NC(=O)[C@H](CCCCN)NC(=O)[C@@H]([C@@H](C)c2c[nH]c3ccccc23)NC1=O`, for which the IC50 in assay [2] is more than 1 µM; in assay [3], 0.046 µM; in assay [1] it was 0.0056 µM; in assay [5] it was 0.381 µM.

As to `C[C@@H]1NC(=O)[C@H](Cc2ccccc2)NC(=O)[C@@H](N)CSSC[C@@H](C(=O)O)NC(=O)[C@H](Cc2ccccc2)NC(=O)[C@H]([C@@H](C)O)NC(=O)[C@H](CCCCN)NC(=O)[C@H](Cc2c[nH]c3ccccc23)NC1=O`, the IC50 in assay [2] is more than 1 µM.

`C[C@@H](O)[C@@H]1NC(=O)[C@H](CCCCN)NC(=O)[C@H](Cc2c[nH]c3ccccc23)NC(=O)[C@H](CCCN)NC(=O)[C@H](Cc2ccccc2)NC(=O)[C@@H](NC(=O)[C@H](Cc2ccc(O)cc2)NC(N)=O)CSSC[C@@H](C(=O)O)NC(=O)[C@H](Cc2ccccc2)NC1=O`: the IC50 in assay [2] was 0.099 µM; in assay [3] it was 0.561 µM; in assay [1], 0.0021 µM; in assay [5], more than 1 µM.

Compound `C[C@@H]1NC(=O)[C@H](Cc2ccccc2)NC(=O)[C@@H](N)CSSC[C@@H](C(=O)O)NC(=O)[C@H](Cc2ccccc2)NC(=O)[C@H]([C@@H](C)O)NC(=O)[C@H](CCCCN)NC(=O)[C@@H](Cc2c[nH]c3ccccc23)NC1=O` displayed an IC50 in assay [2] of more than 1 µM.

Consider `C[C@@H](O)[C@@H]1NC(=O)[C@H](CCCCN)NC(=O)[C@H](Cc2c[nH]c3ccccc23)NC(=O)[C@H](Cc2ccc(O)cc2)NC(=O)[C@H](Cc2ccccc2)NC(=O)[C@@H](N)CSSC[C@@H](C(=O)O)NC(=O)[C@H](Cc2ccccc2)NC1=O`, for which the IC50 in assay [2] came to 0.027 µM; in assay [3], 0.054 µM; in assay [1] it was 0.0013 µM; in assay [4], 0.063 µM; in assay [5], 0.022 µM.

The compound `C[C@@H](O)[C@@H]1NC(=O)[C@H](CCCCN)NC(=O)[C@H](Cc2c[nH]c3ccccc23)NC(=O)[C@H](Cc2ccc(N)cc2)NC(=O)[C@H](Cc2ccccc2)NC(=O)[C@@H](N)CSSC[C@@H](C(=O)O)NC(=O)[C@H](Cc2ccccc2)NC1=O` returned an IC50 in assay [5] of more than 1 µM.

Compound `C[C@@H](O)[C@@H]1NC(=O)[C@H](CCCCN)NC(=O)[C@@H](Cc2c[nH]c3ccccc23)NC(=O)[C@H](Cc2ccc(N)cc2)NC(=O)[C@H](Cc2ccccc2)NC(=O)[C@@H](NC(N)=O)CSSC[C@@H](C(=O)O)NC(=O)[C@H](Cc2ccc(O)cc2)NC1=O` showed an IC50 in assay [2] of more than 1 µM.

In assay [3], `C[C@@H](O)[C@@H]1NC(=O)[C@H](CCCCN)NC(=O)[C@H](Cc2c[nH]c3ccccc23)NC(=O)[C@H](Cc2ccc(N)cc2)NC(=O)[C@H](Cc2ccccc2)NC(=O)[C@@H](NC(N)=O)CSSC[C@@H](C(=O)O)NC(=O)[C@H](Cc2ccc(O)cc2)NC1=O` showed an IC50 of more than 1 µM.

The compound `C[C@@H]1NC(=O)[C@H](Cc2ccccc2)NC(=O)[C@@H](NC(=O)[C@@H](N)Cc2ccc(O)cc2)CSSC[C@@H](C(=O)O)NC(=O)[C@H](Cc2ccccc2)NC(=O)[C@H]([C@@H](C)O)NC(=O)[C@H](CCCCN)NC(=O)[C@H](Cc2c[nH]c3ccccc23)NC1=O` had an IC50 in assay [2] of more than 1 µM.

As for `C[C@@H](O)[C@@H]1NC(=O)[C@H](CCCCN)NC(=O)[C@H](Cc2c[nH]c3ccccc23)NC(=O)[C@H](Cc2ccccc2)NC(=O)[C@H](Cc2ccccc2)NC(=O)[C@@H](N)CSSC[C@@H](C(=O)O)NC(=O)[C@H](Cc2ccccc2)NC1=O` (H-CFFWKTFC-OH; disulfide 1-8), the IC50 in assay [2] was found to be 0.0053 µM; in assay [3], 0.13 µM; in assay [1], 0.0007 µM; in assay [4], 0.014 µM; in assay [5], 0.013 µM.

As to `C[C@@H](O)[C@@H]1NC(=O)[C@H](CCCCN)NC(=O)[C@H]([C@@H](C)c2c[nH]c3ccccc23)NC(=O)[C@H](Cc2ccccc2)NC(=O)[C@H](Cc2ccccc2)NC(=O)[C@@H](N)CSSC[C@@H](C(=O)O)NC(=O)[C@H](Cc2ccccc2)NC1=O` (H-CFF[Trp(βS-Me)]KTFC-OH; disulfide 1-8), the 50% inhibitory concentration (IC50) in assay [2] was found to be 0.021 µM; in assay [3] it was 0.027 µM; in assay [1], 0.0018 µM; in assay [4], 0.221 µM; in assay [5], 0.33 µM.

Turning to `C[C@H](c1c[nH]c2ccccc12)[C@H]1NC(=O)[C@H](Cc2ccccc2)NC(=O)[C@H](Cc2ccccc2)NC(=O)[C@@H](N)CSSC[C@@H](C(=O)O)NC(=O)[C@H](Cc2ccccc2)NC(=O)[C@H]([C@@H](C)O)NC(=O)[C@H](CCCCN)NC1=O` (H-CFF[X3]KTFC-OH; disulfide 1-8), the IC50 in assay [2] was 0.049 µM; in assay [3], 0.04 µM; in assay [1] it was 0.004 µM; in assay [4], 0.042 µM; in assay [5], 0.053 µM.

As for `C[C@@H](O)[C@@H]1NC(=O)[C@H](CCCCN)NC(=O)[C@@H](Cc2c[nH]c3ccccc23)NC(=O)[C@H](Cc2ccccc2)NC(=O)[C@H](Cc2ccccc2)NC(=O)[C@@H](N)CSSC[C@@H](C(=O)O)NC(=O)[C@H](Cc2ccccc2)NC1=O` (H-CFF[dW]KTFC-OH; disulfide 1-8), the IC50 was determined as 0.027 µM in assay [2]; 0.041 µM in assay [3]; 0.0018 µM in assay [1]; 0.046 µM in assay [4]; 0.013 µM in assay [5].

Regarding `C[C@@H](O)[C@@H]1NC(=O)[C@H](CCCCN)NC(=O)[C@H](Cc2c[nH]c3ccccc23)NC(=O)[C@H](Cc2ccccc2)NC(=O)[C@H](Cc2ccccc2)NC(=O)[C@@H](NC(=O)[C@@H](N)Cc2ccc(O)cc2)CSSC[C@@H](C(=O)O)NC(=O)[C@H](Cc2ccccc2)NC1=O` (H-YCFFWKTFC-OH; disulfide 2-9), the IC50 in assay [2] was 0.013 µM; in assay [3], 0.179 µM; in assay [1] it was 0.0016 µM; in assay [5], 0.057 µM.

`C[C@@H](O)[C@@H]1NC(=O)[C@H](CCCCN)NC(=O)[C@H]([C@@H](C)c2c[nH]c3ccccc23)NC(=O)[C@H](Cc2ccccc2)NC(=O)[C@H](Cc2ccccc2)NC(=O)[C@@H](NC(=O)[C@@H](N)Cc2ccc(O)cc2)CSSC[C@@H](C(=O)O)NC(=O)[C@H](Cc2ccccc2)NC1=O` (H-YCFF[Trp(βS-Me)]KTFC-OH; disulfide 2-9): the IC50 turned out to be 0.088 µM in assay [2], 0.048 µM in assay [3], 0.0009 µM in assay [1] and 0.116 µM in assay [5].

`CC(O)[C@@H]1NC(=O)[C@H](CCCCN)NC(=O)[C@H](Cc2c[nH]c3ccccc23)NC(=O)[C@H](Cc2ccc(N)cc2)NC(=O)C(Cc2ccccc2)NC(=O)C(NC(N)=O)CSSC[C@@H](C(=O)O)NC(=O)[C@H](Cc2ccccc2)NC1=O` (single isomer, unassigned): the IC50 in assay [3] was more than 1 µM; in assay [1], 0.0015 µM; in assay [4], more than 1 µM.

Consider `C[C@@H](O)[C@@H]1NC(=O)[C@H](CCCCN)NC(=O)[C@@H](Cc2c[nH]c3ccccc23)NC(=O)[C@H](Cc2ccccc2)NC(=O)[C@H](Cc2ccccc2)NC(=O)[C@@H](NC(N)=O)CSSC[C@@H](C(=O)O)NC(=O)[C@H](Cc2ccc(O)cc2)NC1=O` (stereo in doubt), for which the IC50 in assay [2] stood at 0.055 µM; in assay [3], 0.052 µM; in assay [1] it was 0.001 µM; in assay [5], 0.016 µM.

Take `C[C@@H]1NC(=O)[C@H](Cc2ccccc2)NC(=O)[C@@H](NC(=O)[C@H](Cc2ccc(O)cc2)NC(N)=O)CSSC[C@@H](C(=O)O)NC(=O)[C@H](Cc2ccccc2)NC(=O)[C@H]([C@@H](C)O)NC(=O)[C@H](CCCCN)NC(=O)[C@H](Cc2c[nH]c3ccccc23)NC1=O` ({Tyr(Nα-carbamoyl)}-CFAWKTFC-OH; disulfide 1-8): the figures for the IC50 in assay [2], in assay [1] and in assay [4] were more than 1 µM, 0.0024 µM and more than 1 µM, respectively.
